High-throughput results as filed in PubChem.
SIAE inh – blocks human sialic acid acetylesterase. Q9HAT2. SIAE FP-Rh probe binding, fluorescence polarization. inhibition, % at 9.66 µM. hit rate 0.69% among 370,000;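 active means inhibition above a cutoff: mean of compounds within the control limits plus 3 SD of those, cut at about 17% in these data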
PAD4 inh – inhibitors of human PAD4. Q9UM07. recombinant PAD4, RCA probe fluorescence polarization. inhibition, % at 6.36 µM. hit rate 0.41% among 330,000;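 active means percent inhibition above a cutoff equal to the mean of all tested compounds plus 3 SD, cut at about 15% in these data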
TCR-CD3 inh – human TCR-CD3 binding inhibition; AID 651800; inhibition, % at 9.4 µM; hit rate 0.37% among 360,000; TAMRA-labeled TCR probe fluorescence, biochemical; in the data active means inhibition above about 19%;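 further: recombinant mutant TCR 2C K166C tagged with TAMRA read by polarization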
HTRA1 inh – HTRA1 (human) protease inhibition; Q92743; inhibition, % at 5.96 µM; recombinant HTRA1, FP-rhodamine activity-based probe, fluorescence polarization; hit rate 0.5% among 340,000; in the data active means inhibition above about 36%
PRMT1 FP inh – inhibitors of human PRMT1 | AID 652257 | inhibition, % at 2.79 µM | hit rate 1.3% among 370,000 | recombinant PRMT1, activity-based probe fluorescence polarization;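 active means inhibition above about 21% made by adding two undisclosed values, limit read from the data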
Target sequence (Q99873 whole entry, looked up): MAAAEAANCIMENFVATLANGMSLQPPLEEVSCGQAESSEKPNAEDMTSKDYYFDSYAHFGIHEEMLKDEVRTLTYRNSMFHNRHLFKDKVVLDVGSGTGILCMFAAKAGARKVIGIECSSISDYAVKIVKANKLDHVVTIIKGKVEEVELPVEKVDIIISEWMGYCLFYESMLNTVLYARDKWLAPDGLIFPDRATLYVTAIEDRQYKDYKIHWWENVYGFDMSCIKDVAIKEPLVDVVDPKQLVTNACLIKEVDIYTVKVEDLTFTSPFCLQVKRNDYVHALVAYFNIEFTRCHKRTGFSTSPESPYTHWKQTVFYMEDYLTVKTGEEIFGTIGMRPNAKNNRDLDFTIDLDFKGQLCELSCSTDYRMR
ABHD4 inh – inhibitors of mouse ABHD4 | inhibition, % at 8.92 µM | hit rate 0.54% among 370,000 | Q8VD66 | AID 720543 | purified mABHD4, FP-Rh probe fluorescence polarization;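 active means inhibition exceeding the mean over every tested compound plus 3 SD, cut at about 30% in these data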
Target sequence (Q8VD66 whole entry, looked up): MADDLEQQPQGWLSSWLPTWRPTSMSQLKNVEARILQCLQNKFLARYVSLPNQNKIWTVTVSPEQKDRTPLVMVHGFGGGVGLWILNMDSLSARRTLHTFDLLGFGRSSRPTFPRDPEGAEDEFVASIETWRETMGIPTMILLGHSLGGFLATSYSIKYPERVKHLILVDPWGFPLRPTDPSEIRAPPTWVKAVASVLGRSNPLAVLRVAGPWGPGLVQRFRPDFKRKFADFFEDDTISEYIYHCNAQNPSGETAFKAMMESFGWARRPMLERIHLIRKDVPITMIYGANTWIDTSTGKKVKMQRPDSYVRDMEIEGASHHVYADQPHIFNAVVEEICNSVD
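Assay system: Wild-type mouse ABHD4 protein | Medium: HEPES pH 7.0 buffer, 150 mM NaCl, 0.01% Pluronic F-127 | Incubation: Enzyme–compound pre-incubation 45 min, then probe 60 min, both 25 °C | Technique: Fluorescence polarization with parallel and perpendicular emission, 525/598 nm | Evaluation: % inhibition of FP-Rh probe binding versus controls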
PRMT1 confirm – confirmation of human PRMT1 inhibitors; shares compounds with PRMT1 FP inh; recombinant His-PRMT1, activity-based probe fluorescence polarization; inhibition, % at 2.79 µM; hit rate 42% among 3,300;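 active means mean inhibition across replicates above the hit cutoff derived for the earlier primary screen, cut at about 22% in these data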
Of the large screens only hits and unclear results are named; the others gave an inactive call (follow-up assays come after a bar, where shown). This is a sample that favours compounds with a hit; in the whole collection about 2.9% have one here.

O[C@H](COc1ccc(OC(F)(F)F)cc1)CN1CCC(C(O)(c2ccccc2)c2ccccc2)CC1	none (no result: PAD4 inh, TCR-CD3 inh, HTRA1 inh)
COc1cccc(-c2csc(NC(=O)Oc3ccccc3)n2)c1	none
CCSc1nc2cc(S(=O)(=O)N3CCOCC3)ccc2o1	none
NNS(=O)(=O)c1ccc(N2CCCC2=O)c([N+](=O)[O-])c1	PRMT1 FP inh 82.3 | PRMT1 confirm 54.5
Cc1ccc(NC(=O)OC2CC3CC2[C@H]2CCCCN2[C@H]3Cc2ccccc2)cc1 (some centres undefined)	none (no result: PAD4 inh, TCR-CD3 inh, HTRA1 inh)
Cc1cc(C)c(NC(=O)/C=C\C(=O)O)c([N+](=O)[O-])c1	PRMT1 FP inh 81 | PRMT1 confirm 37
Cn1c(=O)c2cc(S(=O)(=O)N3CCN(c4ccc(F)cc4)CC3)ccc2n(C)c1=O	none (no result: PAD4 inh, TCR-CD3 inh, HTRA1 inh)
O=C(CCCCCN1C(=O)C2C3C=CC(C3)C2C1=O)Nc1ccc2ncccc2c1 (centres undefined)	none (no result: PAD4 inh, TCR-CD3 inh, HTRA1 inh)
C[C@H]1[C@@H](OC(=O)N2CCOCC2)CC[C@@]23CCCN2C(=O)CCC[C@@H]13	none (no result: PAD4 inh, TCR-CD3 inh, HTRA1 inh)
CCN(CC)c1ccc(/C=C(/C#N)c2nc3ccccc3[nH]2)c(OC(C)C)c1	PRMT1 FP inh 41 | PRMT1 confirm inactive
O=C(CCc1ccccc1)N[C@H]1[C@@H](OC(=O)c2cnccn2)CCC[C@]12C(=O)N(Cc1ccccc1)c1ccccc12	none (no result: PAD4 inh, TCR-CD3 inh, HTRA1 inh)
COC(=O)CSc1nnc(-c2ccc(NS(=O)(=O)c3c(C(C)C)cc(C(C)C)cc3C(C)C)cc2)o1	none (no result: PAD4 inh, TCR-CD3 inh, HTRA1 inh)
Cc1ccc(-c2cn3c(=S)[nH]nc3s2)cc1	PRMT1 FP inh 26 | PRMT1 confirm inactive
Cc1ccc(C)c(NC(=O)CN2C(=O)CCSc3ccccc32)c1	none (no result: PAD4 inh, TCR-CD3 inh, HTRA1 inh)
O=C(O)/C=C/C(=O)Nc1cccc2c1-c1ccccc1C2=O	PRMT1 FP inh 67 (no result: PAD4 inh) | PRMT1 confirm inactive
N#CC1=C(N)SC(N)=C(C#N)C1C1C=CCCC1 (centres undefined)	PRMT1 FP inh 36 | PRMT1 confirm inactive
Oc1ccc(Nc2ccccc2F)c2cccnc12	PRMT1 FP inh 42 (no result: PAD4 inh, TCR-CD3 inh, HTRA1 inh) | PRMT1 confirm inactive
CCN(CC)c1ccc(SS(=O)(=O)O)cc1	PRMT1 FP inh 75 | PRMT1 confirm 83
CCC(C(=O)Nc1ccccc1N1CCCC1)c1cccc(OC)c1 (centres undefined)	none (no result: PAD4 inh, TCR-CD3 inh, HTRA1 inh)
O=C(CSc1nncn1-c1ccccn1)Nc1ccccc1Cl	none
O=[N+]([O-])c1ccc(O)c(C=Nc2cccc3ccccc23)c1	none
O=C(NC1CCCCC1)c1ccc(-c2ccccc2)cc1	PRMT1 FP inh 42 | PRMT1 confirm inactive
O=C(CSc1nc2[nH]c(=O)cc(O)c2s1)Nc1nccs1	PRMT1 FP inh 25.2 | PRMT1 confirm inactive
CCOC(=O)c1c(C)n(C)c2cc([N+](=O)[O-])c(O)c([N+](=O)[O-])c12	none
CCN1CCN(C(=S)c2ccc(SC)cc2)CC1	PRMT1 FP inh 32 | PRMT1 confirm inactive
COc1ccccc1N1CCN(N=Cc2ccccc2Br)CC1	none (no result: PAD4 inh, TCR-CD3 inh, HTRA1 inh)
CCCCOCCCNC(=O)C[C@H]1C[C@@]2(C(=O)OCC)CCCC3=C2N(CCC3)C1=O	none (no result: PAD4 inh, TCR-CD3 inh, HTRA1 inh)
S=c1[nH]ncn1/N=C/c1cccs1	none
N#Cc1cccc(OC[C@@H](O)CN2CCC(C(O)(c3ccccc3)c3ccccc3)CC2)c1	none (no result: PAD4 inh, TCR-CD3 inh, HTRA1 inh)
Cc1nnc(N/N=C/c2ccc([N+](=O)[O-])cc2)n1N	none
Cc1ccc(S(=O)(=O)N2c3ccc(F)cc3C[C@H]2CSc2ccccc2)cc1	none (no result: PAD4 inh, TCR-CD3 inh, HTRA1 inh)
O=C(O)/C=C/C(=O)N1N=C(c2ccco2)CC1c1ccco1 (centres undefined)	PRMT1 FP inh 43 | PRMT1 confirm inactive
NC(=O)CSc1nc2scc(-c3ccco3)c2c(=O)n1-c1ccccc1	PRMT1 FP inh 76 | PRMT1 confirm inactive
Cc1ccc(-c2nn(-c3cccc(F)c3)cc2CN(Cc2nccn2C)C(C)C)o1	PRMT1 FP inh 41 | PRMT1 confirm inactive
CCOC(=S)SCC(=O)Nc1nccs1	PRMT1 FP inh 45.7 | PRMT1 confirm inactive
Cn1ncc2c1NC(c1ccc(F)cc1)SCC2=O (centres undefined)	PRMT1 FP inh 34 (no result: PAD4 inh) | PRMT1 confirm 55
O=C1C=CC(=O)N1N(c1ccccc1)c1ccccc1	PRMT1 FP inh 50 | PRMT1 confirm 96
Cc1[nH]nc2c1C1(CCN(Cc3ccccc3)CC1)C(C#N)=C(N)O2	PRMT1 FP inh 34 | PRMT1 confirm inactive
CCOC(=O)C1=C(CSc2nc3c(cc2C#N)CN(C)CC3)OC(N)=C(C#N)C1c1ccncc1 (centres undefined)	PRMT1 FP inh 25 | PRMT1 confirm inactive
Cc1ccc(S(=O)(=O)N(C)CC(=O)Nc2nc3ccccc3s2)cc1	none
COC1=CC(=O)C(C2CC(=O)c3c(O)cc(O)cc3O2)=CC1=O (centres undefined)	PRMT1 FP inh 48, ABHD4 inh 49 (no result: PAD4 inh) | PRMT1 confirm 89
C=CC(=O)NC1CCCCN(C)C1=O (centres undefined)	none (no result: PAD4 inh, HTRA1 inh)
CCN1CCCC1CNC(=O)Cn1nc(C)n2c(cc3cc(F)ccc32)c1=O (centres undefined)	PRMT1 FP inh 33 | PRMT1 confirm inactive
Cc1[nH]n(-c2ccccc2)c(=S)c1C=Nc1cccc([N+](=O)[O-])c1	PRMT1 FP inh 95 | PRMT1 confirm 98
COc1ccc(C(=O)NCC2CCN(C(=O)C(=O)c3cc4ccccc4o3)CC2)cc1	none (no result: PAD4 inh, HTRA1 inh)
O=C1CC(N2CCC(c3nc4ccccc4[nH]3)CC2)C(=O)N1c1cccc(F)c1 (centres undefined)	PRMT1 FP inh 43 | PRMT1 confirm inactive
Cc1cc2c(cc1C)C(c1cccc(F)c1)CC(=O)N2 (centres undefined)	none (no result: PAD4 inh)
S=C(Nc1ccccc1Cl)OCCN1CCCC12CCC(c1ccccc1)CC2 (centres undefined)	PRMT1 FP inh 57.5 (no result: PAD4 inh, TCR-CD3 inh, HTRA1 inh) | PRMT1 confirm 41.5
CC1CCCCC1N(C(=O)c1cc(C2CC2)on1)C1CCCCC1 (centres undefined)	none (no result: PAD4 inh, TCR-CD3 inh, HTRA1 inh)
O=C(CCNC(=O)c1ccccc1)NNC(=O)c1ccccc1Br	none
Cc1ccc(S(=O)(=O)NNC(=O)c2c(O)c3ccccc3[nH]c2=O)cc1	none
Cc1c(Cl)cccc1NC(=O)CSCc1cc(=O)[nH][nH]1	PRMT1 FP inh 27.7 | PRMT1 confirm inactive
CC(C)=CCC[C@@]1(C(=O)O)[C@@H]2C/C=C(\C)CC/C=C(\C)CC[C@H]1[C@]1(CC2)CO1	none (no result: PAD4 inh, TCR-CD3 inh, HTRA1 inh)
CCCC(C(=O)O)n1c(O)c(C=C2N=c3ccccc3=N2)sc1=S (centres undefined)	PRMT1 FP inh 26 | PRMT1 confirm inactive
